# Molecular target: Monoacylglycerol lipase ABHD6 (Mus musculus) (UniProt Q8R2Y0)
# Assay: liver ABHD6 blockade after oral dosing – gel-based competitive ABPP, fluorescence, mouse, powder samples, in vivo study for DAGLb inhibitor project, late-stage follow-up (AID 624077)
# Conditions: C57BL mice oral dosing, stronger effect = higher value
# Summary of the method: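 Test system: C57BL mouse liver membranes, ABHD6 | Doses: Oral 10, 5, 1 mg/kg | Schedule: 4 h oral dose-to-liver-harvest, 30 min 37 °C probe labelling | Signal: SDS-PAGE followed by in-gel fluorescence scanning | Read-out basis: Percent ABHD6 inhibition from band integrated optical density versus vehicle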
# [1] = measured here: ABHD6 inhibition at 1 mg/kg
# [2] = measured here: ABHD6 inhibition at 5 mg/kg
# Sequence of Monoacylglycerol lipase ABHD6 (Mus musculus) (Q8R2Y0 whole entry, looked up): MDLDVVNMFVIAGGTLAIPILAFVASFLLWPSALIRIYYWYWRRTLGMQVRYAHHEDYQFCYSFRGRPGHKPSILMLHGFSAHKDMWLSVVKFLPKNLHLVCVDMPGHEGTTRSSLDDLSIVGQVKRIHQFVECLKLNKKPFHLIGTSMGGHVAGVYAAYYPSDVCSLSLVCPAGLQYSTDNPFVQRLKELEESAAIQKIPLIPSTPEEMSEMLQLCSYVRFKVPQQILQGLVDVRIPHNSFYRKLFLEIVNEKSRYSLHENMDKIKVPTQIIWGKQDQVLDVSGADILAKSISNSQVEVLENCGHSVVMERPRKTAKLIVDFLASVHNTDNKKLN
SMILES,inhibition [%],inhibition [1] [%],inhibition [2] [%]
O=C(N1CCCCC1Cc1ccccc1)n1cc(-c2ccc(-c3ccccc3)cc2)nn1 (centres undefined),100,100,100
COc1ccccc1-c1ccc(-c2cn(C(=O)N3CCCCC3Cc3ccccc3)nn2)cc1 (centres undefined),100,90,100
COc1ccc(-c2ccc(-c3cn(C(=O)N4CCCCC4c4ccccc4)nn3)cc2)cc1 (centres undefined),100,70,80
